Experimental data as given in ChEMBL document CHEMBL1154882, “Hydrogenative desulphurization of thienopyrrolizinones: an easy and selective access to (Z)-phenethylidenepyrrolizinones with in vitro cytotoxic activity” (Eur J Med Chem, 2010).
pIC50: −log10 of the molar value.

Legend:
[1] = system: KB; experiment: Cytotoxicity against human KB cells assessed as growth inhibition at 10 uM after 72 hrs by MTS assay; format: functional
In short: (§1)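 KB cells plated at 650 cells/well, treated 24 h later with compounds in DMSO at 10^-5 or 10^-6 M, in triplicate. Controls got DMSO at 1% final volume; taxotere 2.5×10^-10 M served as reference. After 72 h exposure, MTS reagent added for 3 h at 37 °C and absorbance read at 490 nm. Results given as percent inhibition of proliferation relative to control OD.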

[2] = system: KB; experiment: Cytotoxicity against human KB cells assessed as growth inhibition at 1 uM after 72 hrs by MTS assay; format: functional; in short: as §1
[3] = system: KB; experiment: Cytotoxicity against human KB cells assessed as growth inhibition after 72 hrs by MTS assay; format: functional, cell-based
In short: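 KB cells seeded at 650 cells/well and dosed 24 h later with DMSO solutions (1% final DMSO, also given to controls) over a range starting at 0.5 nM. After 72 h exposure, MTS added for 3 h at 37 °C and A490 read. Proliferation inhibition taken versus control OD. IC50 (50% inhibition) determined in separate duplicate for compounds giving over 80% inhibition at 10^-6 M.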

[4] = Inhibition of tubulin

pIC50 [4]	Structure (SMILES)	inhibition at 10 µM [1]	inhibition at 1 µM [2]	pIC50 [3]
	COc1ccc(/C(C)=C2/CC(=O)c3cccn32)cc1O	95%	91%	7.15
	COc1ccc(/C(C)=C2/CC(=O)c3cccn32)cc1	78%	1%	
	C/C(=C1\CC(=O)c2cccn21)c1ccc(Cl)cc1	0%	0%	
	CC(C)C1CC(=O)c2cccn21 (configuration not stated)	0%	0%	
5.54	COc1ccc(-c2csc3c2-n2cccc2C3=O)cc1O	86%	86%	8.24
	COc1ccc(-c2csc3c2-n2cccc2C3=O)cc1	84%	92%	7.30
	CC(=O)O[C@@]12CO[C@@H]1C[C@H](O)[C@@]1(C)C(=O)[C@H](O)C3=C(C)[C@@H](OC(=O)[C@H](O)[C@@H](NC(=O)OC(C)(C)C)c4ccccc4)C[C@@](O)([C@@H](OC(=O)c4ccccc4)[C@H]21)C3(C)C [DOCETAXEL]			9.40
